Values after ≈ are worked out from the molar mass of the structure shown.
How the values were obtained:
[1] = tested on: Mycobacterium tuberculosis; assay: Inhibition of multidrug-resistant Mycobacterium tuberculosis PT20 clinical isolate QcrB assessed as reduction in bacterial growth by resazurin reduction microplate assay
Procedure, shortened: (§1)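 REMA in Middlebrook 7H9 with 10% ADC and 5% DMSO. Compounds come from 2 mg/mL DMSO stocks as 10-point 2-fold serial dilutions, with a top concentration of 5–40 µg/mL set by solubility. MIC is the lowest concentration preventing resazurin blue-to-pink conversion. Three independent experiments; the modal or highest value is reported, in µM.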

[2] = tested on: Mycobacterium tuberculosis; assay: Inhibition of multidrug-resistant Mycobacterium tuberculosis PT12 clinical isolate QcrB assessed as reduction in bacterial growth by resazurin reduction microplate assay; procedure, shortened: as §1
[3] = tested on: Mycobacterium tuberculosis; assay: Inhibition of Mycobacterium tuberculosis QcrB T313A mutant assessed as reduction in bacterial growth by resazurin reduction microplate assay; procedure, shortened: as §1
[4] = tested on: Mycobacterium tuberculosis; assay: Inhibition of multidrug-resistant Mycobacterium tuberculosis PT2 clinical isolate QcrB assessed as reduction in bacterial growth by resazurin reduction microplate assay; procedure, shortened: as §1
[5] = Ratio of MIC for inhibition of Mycobacterium tuberculosis QcrB T313A mutant to MIC for inhibition of Mycobacterium tuberculosis H37Rv ATCC 27294 QcrB assessed as reduction in bacterial growth

For NNC(=O)c1ccncc1, the MIC [1] was 146 µM (≈ 20 µg/mL), the MIC [2] was 72.9 µM (≈ 10 µg/mL) and the MIC [3] was 2.3 µM (≈ 0.315 µg/mL).
With CO[C@H]1/C=C/O[C@@]2(C)Oc3c(C)c(O)c4c(O)c(c(/C=N/N5CCN(C)CC5)c(O)c4c3C2=O)NC(=O)/C(C)=C\C=C\[C@H](C)[C@H](O)[C@@H](C)[C@@H](O)[C@@H](C)[C@H](OC(C)=O)[C@@H]1C the MIC [1] was 12.2 µM (≈ 10 µg/mL), the MIC [2] was > 48.6 µM and the MIC [4] was > 48.6 µM.
For COc1ccc2nc(C)cc(OCc3ccc(Cl)c(Cl)c3)c2c1, the Ratio [5] was > 4, the MIC [1] was 0.2 µM (≈ 0.0696 µg/mL) and the MIC [2] was 0.5 µM (≈ 0.174 µg/mL). It also gave an MIC [3] of 14.4 µM (≈ 5.01 µg/mL) and an MIC [4] of 0.2 µM (≈ 0.0696 µg/mL).
With COc1ccc2nc(C)cc(OCC(=O)c3ccccc3)c2c1 the Ratio [5] was > 4, the MIC [1] was 1 µM (≈ 0.307 µg/mL) and the MIC [2] was 2 µM (≈ 0.615 µg/mL). It also gave an MIC [3] of 32.5 µM (≈ 9.99 µg/mL) and an MIC [4] of 2 µM (≈ 0.615 µg/mL).
In the case of COc1ccc2nc(C)cc(OCC(=O)c3cccc(Cl)c3)c2c1, the Ratio [5] is reported as > 4, the MIC [1] is reported as 0.2 µM (≈ 0.0684 µg/mL) and the MIC [2] is reported as 0.9 µM (≈ 0.308 µg/mL). For the same molecule, the MIC [3] was 7.3 µM (≈ 2.5 µg/mL) and the MIC [4] was 0.5 µM (≈ 0.171 µg/mL).
For COc1ccc2nc(C)cc(OCc3ccc(C(C)C)cc3)c2c1, the Ratio [5] was > 4, the MIC [1] was 0.2 µM (≈ 0.0643 µg/mL) and the MIC [2] was 1 µM (≈ 0.321 µg/mL). It also gave an MIC [3] of 7.8 µM (≈ 2.51 µg/mL) and an MIC [4] of 0.5 µM (≈ 0.161 µg/mL).

Source: ChEMBL document CHEMBL4680209, “Design, synthesis, and evaluation of new 2-(quinoline-4-yloxy)acetamide-based antituberculosis agents” (Eur J Med Chem, 2020)
